Converted amounts (≈) assume the structure as drawn.
How the values were obtained:
[1] = tested on: Staphylococcus epidermidis; assay: Antibacterial activity against methicillin-sensitive Staphylococcus epidermidis strains 15 1 to 4 assessed as reduction in bacterial growth incubated for 18 to 20 hrs by CLSI based microdilution method; type: functional; details: time 18-20 hrs
Outline: (§1)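 Broth microdilution per CLSI. Compounds dissolved in DMSO (levofloxacin and meropenem in water) as 64 μg/mL stock, then serial twofold dilutions in broth giving 64 to 0.008 μg/mL. […] Clinical isolates tested as several strains per group; racemic GP-1 served as positive control; values given as MIC ranges.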

Pseudomonas aeruginosa [2] = assay: Antibacterial activity against IMP4-producing multidrug resistant Pseudomonas aeruginosa assessed as reduction in bacterial growth incubated for 18 to 20 hrs by CLSI based microdilution method; type: functional; details: time 18-20 hrs; outline: as §1
Staphylococcus aureus [3] = assay: Antibacterial activity against methicillin-sensitive Staphylococcus aureus strains 15 1 to 4 assessed as reduction in bacterial growth incubated for 18 to 20 hrs by CLSI based microdilution method; type: functional; details: time 18-20 hrs; outline: as §1
Klebsiella pneumoniae [4] = assay: Antibacterial activity agains wild type Klebsiella pneumoniae ATCC BAA-1705 assessed as reduction in bacterial growth incubated for 18 to 20 hrs by CLSI based microdilution method; type: functional; details: time 18-20 hrs
Outline: (§2)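 CLSI broth microdilution. Compounds in DMSO (levofloxacin and meropenem in water), serial twofold dilutions in broth, 64 to 0.008 μg/mL. […] Results reported as MIC ranges across strains.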

Escherichia coli [5] = assay: Antibacterial activity against ESBL-producing Escherichia coli ATCC 35218 strains 15 1 to 3 assessed as reduction in bacterial growth incubated for 18 to 20 hrs by CLSI based microdilution method; type: functional; details: time 18-20 hrs; outline: as §2
Escherichia coli [6] = assay: Antibacterial activity against ESBL-producing multidrug resistant Escherichia coli assessed as reduction in bacterial growth incubated for 18 to 20 hrs by CLSI based microdilution method; type: functional; details: time 18-20 hrs; outline: as §1
Acinetobacter baumannii [7] = assay: Antibacterial activity against wild type Acinetobacter baumannii NCTC 13304 assessed as reduction in bacterial growth incubated for 18 to 20 hrs by CLSI based microdilution method; type: functional; details: time 18-20 hrs; outline: as §1
Escherichia coli [8] = assay: Antibacterial activity against multidrug resistant wild type Escherichia coli ATCC BAA-2340 assessed as reduction in bacterial growth incubated for 18 to 20 hrs by CLSI based microdilution method; type: functional; details: time 18-20 hrs; outline: as §1
Pseudomonas aeruginosa [9] = assay: Antibacterial activity against multidrug resistant Pseudomonas aeruginosa strains 15 1 to 3 assessed as reduction in bacterial growth incubated for 18 to 20 hrs by CLSI based microdilution method; type: functional; details: time 18-20 hrs; outline: as §1
[10] = target: Voltage-gated inwardly rectifying potassium channel KCNH2 (Homo sapiens, UniProt Q12809); assay: Inhibition of hERG potassium channel assessed as […] at -80 mV holding potential incubated for 120 seconds by whole cell-automated voltage clamp analysis assay; type: toxicity
Sequence of Voltage-gated inwardly rectifying potassium channel KCNH2 (Q12809 whole entry): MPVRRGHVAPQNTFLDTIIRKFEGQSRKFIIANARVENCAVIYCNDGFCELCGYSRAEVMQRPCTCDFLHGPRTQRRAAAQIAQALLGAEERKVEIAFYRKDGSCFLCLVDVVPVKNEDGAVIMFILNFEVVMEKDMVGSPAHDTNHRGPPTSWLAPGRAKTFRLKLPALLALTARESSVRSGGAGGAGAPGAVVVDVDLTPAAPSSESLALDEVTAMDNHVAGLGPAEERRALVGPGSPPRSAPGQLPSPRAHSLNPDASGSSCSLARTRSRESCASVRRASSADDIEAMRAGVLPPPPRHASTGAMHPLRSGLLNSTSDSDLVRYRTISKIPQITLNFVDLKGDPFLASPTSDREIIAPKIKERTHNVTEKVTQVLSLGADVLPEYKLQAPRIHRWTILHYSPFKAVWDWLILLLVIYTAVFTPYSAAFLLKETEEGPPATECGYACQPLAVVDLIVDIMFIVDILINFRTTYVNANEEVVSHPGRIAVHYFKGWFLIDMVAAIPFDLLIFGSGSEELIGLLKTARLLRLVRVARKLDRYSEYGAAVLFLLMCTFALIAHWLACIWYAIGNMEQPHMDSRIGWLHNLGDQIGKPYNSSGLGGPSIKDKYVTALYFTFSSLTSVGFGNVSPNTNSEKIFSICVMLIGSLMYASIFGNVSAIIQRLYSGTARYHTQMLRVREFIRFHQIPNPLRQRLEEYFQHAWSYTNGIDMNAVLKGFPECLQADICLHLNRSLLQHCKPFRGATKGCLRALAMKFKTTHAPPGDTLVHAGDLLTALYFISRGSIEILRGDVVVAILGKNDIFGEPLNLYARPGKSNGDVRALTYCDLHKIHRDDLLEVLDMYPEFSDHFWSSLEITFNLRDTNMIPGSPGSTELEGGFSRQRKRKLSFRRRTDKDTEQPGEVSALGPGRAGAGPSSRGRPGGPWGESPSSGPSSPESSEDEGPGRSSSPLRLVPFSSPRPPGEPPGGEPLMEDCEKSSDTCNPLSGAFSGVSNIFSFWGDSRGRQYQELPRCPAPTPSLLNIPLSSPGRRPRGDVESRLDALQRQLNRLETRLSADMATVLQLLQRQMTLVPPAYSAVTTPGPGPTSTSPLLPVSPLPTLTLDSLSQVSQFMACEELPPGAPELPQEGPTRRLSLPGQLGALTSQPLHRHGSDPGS
Outline: (§3)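 Automated whole-cell patch clamp, holding potential −80 mV. Voltage protocol applied every 20 s. Baseline set with external solution containing 0.1% DMSO and stabilised 3 min. Compound applied until steady state, at least 3 min, then washout. Maximum tested concentration 40 μM, or 3 μM for cisapride as positive control.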

[11] = Metabolic stability in rat liver microsome assessed as intrinsic clearance at 0.1 uM in presence of NADPH incubated upto 60 mins by LC-MS/MS analysis; type: ADME; details: microsomes, 1 h
Outline: (§4)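 Compound at 0.1 μM final, in 0.01% DMSO with 0.005% BSA. Incubated with rat or human liver microsomes at 0.33 mg/mL in 0.1 M Tris-HCl, pH 7.4, with 5 mM MgCl₂ and 1 mM NADPH, at 37 °C. Samples at 0, 7, 17, 30 and 60 min quenched with cold methanol and analysed by LC-MS/MS. Half-life, Cl_int and MF% derived as previously described.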

[12] = target: hERG (KCNH2) potassium channel (Homo sapiens, UniProt Q12809); assay: Inhibition of hERG potassium channel assessed as maximum inhibition rate at 40 uM at -80 mV holding potential incubated for 120 seconds by whole cell-automated voltage clamp analysis assay relative to control; type: toxicity; details: time 120 sec; outline: as §3
Sequence of hERG (KCNH2) potassium channel (Q12809 whole entry): as above

[13] = Metabolic stability in human liver microsome assessed as intrinsic clearance at 0.1 uM in presence of NADPH incubated upto 60 mins by LC-MS/MS analysis; type: ADME; details: microsomes, 1 h; outline: as §4
Pseudomonas aeruginosa [14] = assay: Antibacterial activity against wild type Pseudomonas aeruginosa ATCC 27853 assessed as reduction in bacterial growth incubated for 18 to 20 hrs by CLSI based microdilution method; type: functional; details: time 18-20 hrs; outline: as §2
[15] = Metabolic stability in rat liver microsome assessed as metabolic bioavailability at 0.1 uM in presence of NADPH incubated upto 60 mins by LC-MS/MS analysis; type: ADME; details: liver microsomes; outline: as §4
Klebsiella pneumoniae [16] = assay: Antibacterial activity agains wild type Klebsiella pneumoniae ATCC BAA-2470 assessed as reduction in bacterial growth incubated for 18 to 20 hrs by CLSI based microdilution method; type: functional; details: time 18-20 hrs; outline: as §1
[17] = Metabolic stability in human liver microsome assessed as metabolic bioavailability at 0.1 uM in presence of NADPH incubated upto 60 mins by LC-MS/MS analysis; type: ADME; details: liver microsomes; outline: as §4
Escherichia coli [18] = assay: Antibacterial activity against multidrug resistant wild type Escherichia coli NCTC 13353 assessed as reduction in bacterial growth incubated for 18 to 20 hrs by CLSI based microdilution method; type: functional; details: time 18-20 hrs; outline: as §1
[19] = Metabolic stability in rat liver microsome assessed as elimination half life at 0.1 uM in presence of NADPH incubated upto 60 mins by LC-MS/MS analysis; type: ADME; details: liver microsomes, read-out: beta t1/2; outline: as §4
Escherichia coli [20] = assay: Antibacterial activity against Escherichia coli ATCC 35218 strains 15 1 to 3 assessed as reduction in bacterial growth incubated for 18 to 20 hrs by CLSI based microdilution method; type: functional; details: time 18-20 hrs; outline: as §2
[21] = Metabolic stability in human liver microsome assessed as elimination half life at 0.1 uM in presence of NADPH incubated upto 60 mins by LC-MS/MS analysis; type: ADME; details: liver microsomes, read-out: beta t1/2; outline: as §4
Acinetobacter baumannii [22] = assay: Antibacterial activity agains OXA23-producing multidrug resistant Acinetobacter baumannii assessed as reduction in bacterial growth incubated for 18 to 20 hrs by CLSI based microdilution method; type: functional; details: time 18-20 hrs; outline: as §1
Klebsiella pneumoniae [23] = assay: Antibacterial activity against KPC2-producing multidrug resistant Klebsiella pneumoniae assessed as reduction in bacterial growth incubated for 18 to 20 hrs by CLSI based microdilution method; type: functional; details: time 18-20 hrs; outline: as §1
[24] = tested on: Staphylococcus epidermidis; assay: Antibacterial activity against methicillin-resistant Staphylococcus epidermidis strains 15 1 to 4 assessed as reduction in bacterial growth incubated for 18 to 20 hrs by CLSI based microdilution method; type: functional; details: time 18-20 hrs; outline: as §1
Staphylococcus aureus [25] = assay: Antibacterial activity against methicillin-resistant Staphylococcus aureus strains 15 1 to 4 assessed as reduction in bacterial growth incubated for 18 to 20 hrs by CLSI based microdilution method; type: functional; details: time 18-20 hrs; outline: as §1

Structure (SMILES) | MIC [1] | MIC (Pseudomonas aeruginosa [2]) | MIC (Staphylococcus aureus [3]) | MIC (Klebsiella pneumoniae [4]) | MIC (Escherichia coli [5]) | MIC (Escherichia coli [6]) | MIC (Acinetobacter baumannii [7]) | MIC (Escherichia coli [8]) | MIC (Pseudomonas aeruginosa [9]) | MIC (Pseudomonas aeruginosa [14]) | MIC (Klebsiella pneumoniae [16]) | MIC (Escherichia coli [18]) | MIC (Escherichia coli [20]) | MIC (Acinetobacter baumannii [22]) | MIC (Klebsiella pneumoniae [23]) | MIC [24] | MIC (Staphylococcus aureus [25]) | further results
CCC(CN)=C1CN(c2nc(Oc3cnc(CO)nc3)nc3[nH]c4c(NC)cc(F)cc4c23)C1 | < 0.008 µg/mL | > 8 µg/mL | < 0.008 µg/mL | 8 µg/mL (≈ 17.2 µM) | 0.5 µg/mL (≈ 1.08 µM) | 1 µg/mL (≈ 2.15 µM) | 1 µg/mL (≈ 2.15 µM) | 1 µg/mL (≈ 2.15 µM) | > 4 µg/mL | 4 µg/mL (≈ 8.61 µM) | 2 µg/mL (≈ 4.31 µM) | 0.5 µg/mL (≈ 1.08 µM) | 0.25 µg/mL (≈ 0.538 µM) | 1 µg/mL (≈ 2.15 µM) | 4 µg/mL (≈ 8.61 µM) |  |  | IC50 [10]: > 40 µM; CLH [11]: 176.4 mL/min/g; inhibition at 2 min, 40 µM [12]: 30.9%; CLH [13]: 36.3 mL/min/g; Fh at 1 h, 0.1 µM [15]: 20.1%; Fh at 1 h, 0.1 µM [17]: 35%; half-life at 0.1 µM [19]: 11.9 min; half-life at 0.1 µM [21]: 57.8 min
C[C@H]1COc2c(N3CCN(C)CC3)c(F)cc3c(=O)c(C(=O)O)cn1c23.C[C@H]1COc2c(N3CCN(C)CC3)c(F)cc3c(=O)c(C(=O)O)cn1c23.O [LEVOFLOXACIN] | 0.125 µg/mL | 4 µg/mL | 0.25 µg/mL | 64 µg/mL |  | 8 µg/mL | 4 µg/mL | 4 µg/mL | 0.5 µg/mL | 2 µg/mL | 16 µg/mL | 32 µg/mL | ≤ 0.03 µg/mL | 4 µg/mL | ≥ 32 µg/mL | > 4 µg/mL | 16 µg/mL | 
CCC(CN)=C1CN(c2nc(N)nc3[nH]c4c(NC)cc(F)cc4c23)C1 | 2 µg/mL (≈ 5.63 µM) |  | > 4 µg/mL |  | 4 µg/mL (≈ 11.3 µM) |  |  |  | ≥ 16 µg/mL |  |  |  | 2 µg/mL (≈ 5.63 µM) |  |  | 4 µg/mL (≈ 11.3 µM) | 4 µg/mL (≈ 11.3 µM) | 
CCC(CN)=C1CN(c2nc(Oc3ccc4c(c3)C(=O)NC4)nc3[nH]c4c(NC)cc(F)cc4c23)C1 | 0.06 µg/mL (≈ 0.123 µM) |  | 0.5 µg/mL (≈ 1.03 µM) |  | 8 µg/mL (≈ 16.4 µM) |  |  |  | 16 µg/mL (≈ 32.8 µM) |  |  |  | > 8 µg/mL |  |  | 0.06 µg/mL (≈ 0.123 µM) | 0.5 µg/mL (≈ 1.03 µM) | 
CCC(CN)=C1CN(c2nc(Sc3ccc(Br)cn3)nc3[nH]c4c(NC)cc(F)cc4c23)C1 | 0.25 µg/mL (≈ 0.473 µM) |  | 1 µg/mL (≈ 1.89 µM) |  | > 2 µg/mL |  |  |  | > 16 µg/mL |  |  |  | > 1 µg/mL |  |  | 0.25 µg/mL (≈ 0.473 µM) | 0.5 µg/mL (≈ 0.946 µM) | 
CCC(CN)=C1CN(c2nc(C#N)nc3[nH]c4c(NC)cc(F)cc4c23)C1 | 0.25 µg/mL (≈ 0.684 µM) |  | 2 µg/mL (≈ 5.47 µM) |  | 0.5 µg/mL (≈ 1.37 µM) |  |  |  | 16 µg/mL (≈ 43.8 µM) |  |  |  | 0.25 µg/mL (≈ 0.684 µM) |  |  | 0.5 µg/mL (≈ 1.37 µM) | 2 µg/mL (≈ 5.47 µM) | 
